Data on 1 molecule can be found in ChEMBL document CHEMBL4819106, “Aminopyrazole based CDK9 PROTAC sensitizes pancreatic cancer cells to venetoclax” (Bioorg Med Chem Lett, 2021).

Test [1] concerns the target CDK9/Cyclin K (Homo sapiens) (UniProt P50750+O75909). In words: Protac activity at Cyclin K/CRBN in human HEK293 cells assessed as degradation of cyclin K at 0.01 to 10 uM incubated for 24 hrs by Western blot analysis. The class given is cell-based. Conditions: dose 0.01-10 µM. (In general: A western blot detects proteins with antibodies after separation by electrophoresis.)

In test [2] the target is T1, Protein cereblon/Cyclin-dependent kinase 9 (Homo sapiens, UniProt P50750+Q96SW2). The experiment in a line: Protac activity at CDK9/CRBN in human HEK293 cells assessed as degradation of CDK9 incubated for 24 hrs by Western blot analysis. Format: cell-based. The essentials: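 HEK293 cells were treated with increasing concentrations (0.01–10 μM) for 24 hr. Lysates were analysed by western blot for CDK9 degradation.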

The test system of test [3] is MIA PaCa-2. The experiment in a line: Antiproliferative activity against human MIA PaCa-2 cells assessed as sensitizing activity by measuring combination index at ED90 measured after 3 days in presence of ABT- 199 by Prestoblue assay. The class given is functional. Conditions: time 3 day. In a few lines: (§1)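 MiaPaCa2 cells were treated for 3 days with the CDK9 degrader and a Bcl2-family inhibitor (ABT-263, ABT-199 or WEHI-539), singly and combined. Viability was read by PrestoBlue. Combination index values were calculated with CalcuSyn at effective doses ED50, ED75 and ED90.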

Test [4] relates to MIA PaCa-2. The experiment in a line: Antiproliferative activity against human MIA PaCa-2 cells assessed as sensitizing activity by measuring combination index at ED90 measured after 3 days in presence of ABT- 263 by Prestoblue assay. Format: functional. The note with it: time 3 day. The essentials: as §1
Test [5] deals with T1, Protein cereblon/Cyclin-dependent kinase 9. In words: Protac activity at CDK9/CRBN in human HEK293 cells assessed as degradation of CDK9 at 1 uM measured up to 24 hrs by Western blot analysis. The class given is cell-based. The note with it: time hrs <=24. In a few lines:
(§2)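 Time course in HEK293 cells at 1 μM degrader; lysates collected at indicated time points up to 24 h and probed by western blot for the various CDKs.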
Target sequence in this assay (P50750 whole entry, looked up): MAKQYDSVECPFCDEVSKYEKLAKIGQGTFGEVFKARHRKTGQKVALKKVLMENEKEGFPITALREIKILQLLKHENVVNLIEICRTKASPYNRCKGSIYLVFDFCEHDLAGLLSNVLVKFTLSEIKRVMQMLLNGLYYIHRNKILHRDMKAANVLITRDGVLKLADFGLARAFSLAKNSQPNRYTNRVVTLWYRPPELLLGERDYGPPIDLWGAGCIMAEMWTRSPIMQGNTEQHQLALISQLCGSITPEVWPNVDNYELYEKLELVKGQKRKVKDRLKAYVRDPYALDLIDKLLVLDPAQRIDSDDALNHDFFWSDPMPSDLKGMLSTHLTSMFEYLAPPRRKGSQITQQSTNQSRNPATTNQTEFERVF
Target sequence in this assay (Q96SW2 whole entry, looked up): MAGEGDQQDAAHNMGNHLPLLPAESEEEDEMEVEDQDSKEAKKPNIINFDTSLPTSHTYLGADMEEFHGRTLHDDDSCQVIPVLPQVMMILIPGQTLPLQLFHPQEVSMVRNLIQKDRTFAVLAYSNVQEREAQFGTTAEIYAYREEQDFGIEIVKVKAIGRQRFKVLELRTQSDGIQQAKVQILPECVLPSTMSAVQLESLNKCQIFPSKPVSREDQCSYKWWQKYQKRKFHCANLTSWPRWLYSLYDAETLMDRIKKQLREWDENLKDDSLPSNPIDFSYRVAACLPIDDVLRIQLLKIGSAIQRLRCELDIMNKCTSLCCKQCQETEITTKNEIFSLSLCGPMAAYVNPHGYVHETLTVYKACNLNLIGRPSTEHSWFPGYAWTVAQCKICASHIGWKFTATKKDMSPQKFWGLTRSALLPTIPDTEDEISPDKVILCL

For test [6] the target is unchanged. In words: Protac activity at CDK9/CRBN in human SUIT-2 cells assessed as degradation of CDK9. Format: cell-based.
Target sequence in this assay (P50750 whole entry, looked up): as the sequence (P50750 whole entry, looked up) above
Target sequence in this assay (Q96SW2 whole entry, looked up): as the sequence (Q96SW2 whole entry, looked up) above
The target of test [7] is Protein cereblon/Cyclin-dependent kinase 7 (Homo sapiens) (UniProt P50613+Q96SW2). The experiment in a line: Protac activity at CDK7/CRBN in human HEK293 cells assessed as degradation of CDK7 at 1 uM measured upto 24 hrs by Western blot analysis. Format: cell-based. Conditions: time hrs <=24. In a few lines:
as §2

Test [8] concerns the target Cyclin-dependent kinase 9 (Homo sapiens, UniProt P50750). In words: Inhibition of CDK9 (unknown origin).
The target of test [9] is T1, Protein cereblon/Cyclin-dependent kinase 9. In words: Protac activity at CDK9/CRBN in human HEK293 cells assessed as degradation of CDK9 at 1 uM incubated for 24 hrs by Western blot analysis relative to control. The class given is cell-based.
Target sequence in this assay (P50750 whole entry, looked up): as the sequence (P50750 whole entry, looked up) above
Target sequence in this assay (Q96SW2 whole entry, looked up): as the sequence (Q96SW2 whole entry, looked up) above
Test [10] has the same target. The experiment in a line: Protac activity at CDK9/CRBN in human HEK293 cells assessed as degradation of CDK9 by Western blot analysis. The class given is cell-based. The note with it: TDE = time-dependent effect.
Target sequence in this assay (P50750 whole entry, looked up): as the sequence (P50750 whole entry, looked up) above
Target sequence in this assay (Q96SW2 whole entry, looked up): as the sequence (Q96SW2 whole entry, looked up) above
The test system of test [11] is MIA PaCa-2. The experiment in a line: Antiproliferative activity against human MIA PaCa-2 cells assessed as sensitizing activity by measuring combination index at ED50 measured after 3 days in presence of ABT- 199 by Prestoblue assay. Format: functional. Conditions: time 3 day. The essentials: as §1
In test [12] the test system is MIA PaCa-2. The experiment in a line: Antiproliferative activity against human MIA PaCa-2 cells assessed as sensitizing activity by measuring combination index at ED90 measured after 3 days in presence of WEHI-539 by Prestoblue assay. The class given is functional. The note with it: time 3 day. In a few lines: as §1
Test [13] relates to MIA PaCa-2. The experiment in a line: Antiproliferative activity against human MIA PaCa-2 cells assessed as sensitizing activity by measuring combination index at ED75 measured after 3 days in presence of ABT- 263 by Prestoblue assay. The note with it: time 3 day. The class given is functional. In a few lines:
as §1

The target of test [14] is Protein cereblon/Cyclin-dependent kinase 8 (Homo sapiens) (UniProt P49336+Q96SW2). The experiment in a line: Protac activity at CDK8/CRBN in human HEK293 cells assessed as degradation of CDK8 at 0.01 to 10 uM incubated for 24 hrs by Western blot analysis. Conditions: dose 0.01-10 µM. Format: cell-based.
Chain of Protein cereblon/Cyclin-dependent kinase 8 (Homo sapiens) (P49336 whole entry, looked up): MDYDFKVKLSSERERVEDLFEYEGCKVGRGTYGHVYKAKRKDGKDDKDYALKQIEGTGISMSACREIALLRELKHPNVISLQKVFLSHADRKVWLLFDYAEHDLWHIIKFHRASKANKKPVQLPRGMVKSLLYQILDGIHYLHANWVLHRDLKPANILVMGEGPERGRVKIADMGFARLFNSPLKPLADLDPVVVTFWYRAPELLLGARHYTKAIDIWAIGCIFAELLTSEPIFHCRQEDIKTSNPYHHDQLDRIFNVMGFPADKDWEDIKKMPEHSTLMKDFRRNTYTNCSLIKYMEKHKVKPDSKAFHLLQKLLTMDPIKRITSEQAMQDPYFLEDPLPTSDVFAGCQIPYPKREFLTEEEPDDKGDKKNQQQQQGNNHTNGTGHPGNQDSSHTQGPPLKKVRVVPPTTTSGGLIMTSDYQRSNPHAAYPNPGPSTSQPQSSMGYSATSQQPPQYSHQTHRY
Chain of Protein cereblon/Cyclin-dependent kinase 8 (Homo sapiens) (Q96SW2 whole entry, looked up): as the sequence (Q96SW2 whole entry, looked up) above
The target in test [15] is T1, Protein cereblon/Cyclin-dependent kinase 9. The experiment in a line: Protac activity at CDK9/CRBN in human HEK293 cells assessed as degradation of CDK9 at 1 uM incubated for 24 hrs in presence of MG132 by Western blot analysis. Format: cell-based. The essentials: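 HEK293 cells co-treated for 24 h with degrader and increasing concentrations of proteasome inhibitor MG132; lysates examined by western blot.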
Target sequence in this assay (P50750 whole entry, looked up): as the sequence (P50750 whole entry, looked up) above
Target sequence in this assay (Q96SW2 whole entry, looked up): as the sequence (Q96SW2 whole entry, looked up) above

For test [16], the target named is Protein cereblon/Cyclin-dependent kinase 1 (Homo sapiens) (UniProt P06493+Q96SW2). The experiment in a line: Protac activity at CDK1/CRBN in human HEK293 cells assessed as degradation of CDK1 at 0.01 to 10 uM incubated for 24 hrs by Western blot analysis. The note with it: dose 0.01-10 µM. Format: cell-based.
Chain of Protein cereblon/Cyclin-dependent kinase 1 (Homo sapiens) (P06493 whole entry, looked up): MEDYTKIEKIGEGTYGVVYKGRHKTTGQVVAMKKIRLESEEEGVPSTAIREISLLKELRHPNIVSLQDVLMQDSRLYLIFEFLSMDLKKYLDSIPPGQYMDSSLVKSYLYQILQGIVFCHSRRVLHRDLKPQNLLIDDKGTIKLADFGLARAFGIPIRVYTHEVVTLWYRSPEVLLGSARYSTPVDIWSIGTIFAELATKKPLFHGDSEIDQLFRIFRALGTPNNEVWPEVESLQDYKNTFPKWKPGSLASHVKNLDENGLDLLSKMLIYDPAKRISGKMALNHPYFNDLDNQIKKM
Chain of Protein cereblon/Cyclin-dependent kinase 1 (Homo sapiens) (Q96SW2 whole entry, looked up): as the sequence (Q96SW2 whole entry, looked up) above

Calls of active or inactive are those of the source. The calls are words filed in the database; no cut-off is given here.

Chain of Protein cereblon/Cyclin-dependent kinase 7 (Homo sapiens) (P50613 whole entry, looked up): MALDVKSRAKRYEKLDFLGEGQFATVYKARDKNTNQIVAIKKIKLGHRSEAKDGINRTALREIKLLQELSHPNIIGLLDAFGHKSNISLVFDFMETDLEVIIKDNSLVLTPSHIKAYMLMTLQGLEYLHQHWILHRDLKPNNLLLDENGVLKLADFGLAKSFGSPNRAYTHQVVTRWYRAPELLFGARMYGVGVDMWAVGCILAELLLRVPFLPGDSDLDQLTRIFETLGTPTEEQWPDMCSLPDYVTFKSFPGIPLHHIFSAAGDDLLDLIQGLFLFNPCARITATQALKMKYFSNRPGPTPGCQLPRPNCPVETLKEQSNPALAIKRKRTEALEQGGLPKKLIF
Chain of Protein cereblon/Cyclin-dependent kinase 7 (Homo sapiens) (Q96SW2 whole entry, looked up): as the sequence (Q96SW2 whole entry, looked up) above
Chain of Cyclin-dependent kinase 9 (P50750 whole entry): as the sequence (P50750 whole entry, looked up) above

In the case of `O=C(CCCOc1ccc(CC(=O)Nc2cc(C3CCC3)[nH]n2)cc1)NCCCCNc1cccc2c1C(=O)N(C1CCC(=O)NC1=O)C2=O` (configuration not stated), the result in test [1], in test [7], in test [14], in test [15] and in test [16] was inactive. The Activity entry in test [2] was “Dose-Dependent Effect”; in test [9], 100%; in test [10], “Tde”. Also, the 50% degradation concentration (DC50) in [2] was 158 nM. Also, the CI was determined as 0.001 in the test with MIA PaCa-2 [3]; 0.1 in the test with MIA PaCa-2 [4]; 0.02 in the test with MIA PaCa-2 [11]; 0.35 with MIA PaCa-2 [12]; 0.12 in the test on MIA PaCa-2 [13]. Further, the outcome in test [5] and in test [6] was Active. The same molecule displayed a half-maximal inhibitory concentration (IC50) in test [8] of 530 nM.

The term DC50 denotes the midpoint of the concentration-degradation curve. A word on the IC50: it is the point on the concentration scale where inhibition reaches its midpoint. Lower therefore signals greater potency.
